# In ChEMBL document CHEMBL1134325, “Diaminoindanes as microsomal triglyceride transfer protein inhibitors” (J Med Chem, 2001):
# Legend:
# Canis familiaris [1] = experiment: Inhibition of plasma total cholesterol in the normolipidemic dogs after day 4 of oral administration of 10 mg/kg/day. Values in the parentheses indicate mean percent inhibition for drug treated dogs.; format: functional, Canis lupus familiaris
# Procedure, shortened: (§1)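 Normolipidemic dogs dosed once daily for 4 days by oral gavage, compound suspended in cornstarch vehicle. Plasma sampled 24 h after dosing on days 0, 2, 3 and 4, assayed for triglycerides and total cholesterol (mg/dL). Mean percent inhibition versus day-0 level is given for treated dogs; n = 6 per group; significance by one-way ANOVA, p < 0.05.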
# Rattus norvegicus [2] = experiment: Inhibition of plasma triglycerides in normolipidemic rats after 24 hr of 10 mg/kg oral dosing; no significant change; format: functional, organism-based; design: dose 10 mg/kg
# Procedure, shortened: (§2)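 Overnight-fasted normolipidemic rats received a single oral dose in cornstarch vehicle. Blood was drawn at 2, 6 and 24 h post-dose and assayed for triglycerides and total cholesterol, with free access to food after the 6 h sample. Value is mean percent inhibition versus a separate vehicle-treated group, unpaired t test p < 0.05, NS = no significant change, N = 6.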
# Rattus norvegicus [3] = experiment: Inhibition of plasma triglycerides in normolipidemic rats after 2 hr of 50 mg/kg oral dosing; format: functional; procedure, shortened: as §2
# [4] = target: T1, Microsomal triglyceride transfer protein large subunit (Homo sapiens, UniProt P55157); experiment: In vitro inhibitory activity against MTP using MTP transfer assay
# T1 sequence (P55157 whole entry): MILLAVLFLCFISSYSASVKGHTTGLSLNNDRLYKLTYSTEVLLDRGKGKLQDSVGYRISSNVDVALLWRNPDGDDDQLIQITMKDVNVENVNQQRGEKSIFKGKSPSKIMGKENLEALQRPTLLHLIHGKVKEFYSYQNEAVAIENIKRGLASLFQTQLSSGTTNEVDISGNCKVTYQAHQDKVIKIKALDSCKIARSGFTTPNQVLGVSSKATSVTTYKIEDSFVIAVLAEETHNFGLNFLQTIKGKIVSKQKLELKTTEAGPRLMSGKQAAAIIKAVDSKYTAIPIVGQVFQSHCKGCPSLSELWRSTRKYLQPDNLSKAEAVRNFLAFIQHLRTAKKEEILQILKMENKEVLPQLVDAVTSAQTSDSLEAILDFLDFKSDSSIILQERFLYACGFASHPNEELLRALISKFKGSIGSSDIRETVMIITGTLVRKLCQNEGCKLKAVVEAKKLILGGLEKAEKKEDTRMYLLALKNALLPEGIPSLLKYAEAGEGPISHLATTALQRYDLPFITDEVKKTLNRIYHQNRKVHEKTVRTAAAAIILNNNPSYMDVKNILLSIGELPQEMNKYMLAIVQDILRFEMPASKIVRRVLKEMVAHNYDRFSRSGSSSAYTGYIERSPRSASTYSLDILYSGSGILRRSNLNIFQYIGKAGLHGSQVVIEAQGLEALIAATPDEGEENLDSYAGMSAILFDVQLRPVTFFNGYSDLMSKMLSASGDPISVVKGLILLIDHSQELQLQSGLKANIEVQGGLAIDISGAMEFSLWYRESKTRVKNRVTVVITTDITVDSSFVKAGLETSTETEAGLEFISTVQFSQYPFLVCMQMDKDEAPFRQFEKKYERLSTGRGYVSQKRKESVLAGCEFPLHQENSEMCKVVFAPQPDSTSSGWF
# Rattus norvegicus [5] = experiment: Inhibition of total cholesterol in normolipidemic rats after 6 hr of 50 mg/kg oral dosing; format: functional; procedure, shortened: as §2
# Canis familiaris [6] = experiment: Inhibition of plasma total triglycerides in the normolipidemic dogs after day 2 of oral administration of 10 mg/kg/day.; format: functional, Canis lupus familiaris; procedure, shortened: as §1
# Canis familiaris [7] = experiment: Inhibition of plasma total triglycerides in the normolipidemic dogs after day 4 of oral administration of 10 mg/kg/day. Values in the parentheses indicate mean percent inhibition for drug treated dogs.; format: functional, Canis lupus familiaris
# Rattus norvegicus [8] = experiment: Inhibition of total cholesterol in normolipidemic rats after 2 hr of 50 mg/kg oral dosing; format: functional; procedure, shortened: as §2
# Rattus norvegicus [9] = experiment: Inhibition of total cholesterol in normolipidemic rats after 24 hr of 10 mg/kg oral dosing; no significant change; format: functional, organism-based; design: dose 10 mg/kg; procedure, shortened: as §2
# Canis familiaris [10] = experiment: Inhibition of plasma total triglycerides in the normolipidemic dogs after day 4 of oral administration of 5 mg/kg/day.; format: functional, Canis lupus familiaris
# Canis familiaris [11] = experiment: Inhibition of plasma total cholesterol in the normolipidemic dogs after day 0 of oral administration of 5 mg/kg/day.; format: functional, Canis lupus familiaris; procedure, shortened: as §1
# Canis familiaris [12] = experiment: Inhibition of plasma total cholesterol in the normolipidemic dogs after day 3 of oral administration of 10 mg/kg/day.; format: functional, Canis lupus familiaris; procedure, shortened: as §1
# Rattus norvegicus [13] = experiment: Inhibition of plasma triglycerides in normolipidemic rats after 6 hr of 50 mg/kg oral dosing; format: functional; procedure, shortened: as §2
# Rattus norvegicus [14] = experiment: Inhibition of total cholesterol in normolipidemic rats after 6 hr of 10 mg/kg oral dosing; format: functional; procedure, shortened: as §2
# Canis familiaris [15] = experiment: Inhibition of plasma total cholesterol in the normolipidemic dogs after day 2 of oral administration of 5 mg/kg/day.; format: functional, Canis lupus familiaris; procedure, shortened: as §1
# Rattus norvegicus [16] = experiment: Inhibition of total cholesterol in normolipidemic rats after 2 hr of 10 mg/kg oral dosing; format: functional; procedure, shortened: as §2
# Rattus norvegicus [17] = experiment: Inhibition of plasma triglycerides in normolipidemic rats after 6 hr of 10 mg/kg oral dosing; format: functional; procedure, shortened: as §2
# Canis familiaris [18] = experiment: Inhibition of plasma total triglycerides in the normolipidemic dogs after day 3 of oral administration of 5 mg/kg/day.; format: functional, Canis lupus familiaris
# Rattus norvegicus [19] = experiment: Inhibition of plasma triglycerides in normolipidemic rats after 24 h of 50 mg/kg oral dosing; no significant change; format: functional, organism-based; design: dose 50 mg/kg; procedure, shortened: as §2
# Canis familiaris [20] = experiment: Inhibition of plasma total cholesterol in the normolipidemic dogs after day 0 of oral administration of 10 mg/kg/day.; format: functional, Canis lupus familiaris; procedure, shortened: as §1
# Canis familiaris [21] = experiment: Inhibition of plasma total cholesterol in the normolipidemic dogs after day 2 of oral administration of 10 mg/kg/day.; format: functional, Canis lupus familiaris; procedure, shortened: as §1
# Canis familiaris [22] = experiment: Inhibition of plasma total triglycerides in the normolipidemic dogs after day 2 of oral administration of 5 mg/kg/day.; format: functional, Canis lupus familiaris; procedure, shortened: as §1
# Rattus norvegicus [23] = experiment: Inhibition of total cholesterol in normolipidemic rats after 24 hr of 50 mg/kg oral dosing; format: functional; procedure, shortened: as §2
# Canis familiaris [24] = experiment: Inhibition of plasma total cholesterol in the normolipidemic dogs after day 3 of oral administration of 5 mg/kg/day.; format: functional, Canis lupus familiaris; procedure, shortened: as §1
# Canis familiaris [25] = experiment: Inhibition of plasma total cholesterol in the normolipidemic dogs after day 4 of oral administration of 5 mg/kg/day. Values in the parentheses indicate mean percent inhibition for drug treated dogs.; format: functional, Canis lupus familiaris; procedure, shortened: as §1
# Canis familiaris [26] = experiment: Inhibition of plasma total triglycerides in the normolipidemic dogs after day 3 of oral administration of 10 mg/kg/day.; format: functional, Canis lupus familiaris
# Canis familiaris [27] = experiment: Inhibition of plasma total triglycerides in the normolipidemic dogs after day 0 of oral administration of 10 mg/kg/day.; format: functional, Canis lupus familiaris; procedure, shortened: as §1
# Canis familiaris [28] = experiment: Inhibition of plasma total triglycerides in the normolipidemic dogs after day 0 of oral administration of 5 mg/kg/day.; format: functional, Canis lupus familiaris; procedure, shortened: as §1
# Rattus norvegicus [29] = experiment: Inhibition of plasma triglycerides in normolipidemic rats after 2 hr of 10 mg/kg oral dosing; format: functional; procedure, shortened: as §2
compound,measurement,setting,value
Cc1cccc(C(=O)Nc2ccc3c(c2)C[C@@H](NCc2ccccn2)C3)c1-c1ccc(C(F)(F)F)cc1,Lipid level,Canis familiaris [1],<36 mg/dL
same,NS,Rattus norvegicus [2],no significant change
same,Reduction,Rattus norvegicus [3],91%
same,IC50,[4],0.1 µM
same,Reduction,Rattus norvegicus [5],57%
same,Lipid level,Canis familiaris [6],<26 mg/dL
same,Lipid level,Canis familiaris [7],<23 mg/dL
same,Reduction,Rattus norvegicus [8],40%
same,NS,Rattus norvegicus [9],no significant change
same,Lipid level,Canis familiaris [10],32 mg/dL
same,Lipid level,Canis familiaris [11],130 mg/dL
same,Lipid level,Canis familiaris [12],<54 mg/dL
same,Reduction,Rattus norvegicus [13],88%
same,Reduction,Rattus norvegicus [14],35%
same,Lipid level,Canis familiaris [15],<110 mg/dL
same,Reduction,Rattus norvegicus [16],34%
same,Reduction,Rattus norvegicus [17],47%
same,Lipid level,Canis familiaris [18],41 mg/dL
same,NS,Rattus norvegicus [19],no significant change
same,Lipid level,Canis familiaris [20],125 mg/dL
same,Lipid level,Canis familiaris [21],<69 mg/dL
same,Lipid level,Canis familiaris [22],38 mg/dL
same,Reduction,Rattus norvegicus [23],29%
same,Lipid level,Canis familiaris [24],<99 mg/dL
same,Lipid level,Canis familiaris [25],<94 mg/dL
same,Lipid level,Canis familiaris [26],<27 mg/dL
same,Lipid level,Canis familiaris [27],46 mg/dL
same,Lipid level,Canis familiaris [28],36 mg/dL
same,Reduction,Rattus norvegicus [29],86%
